Published values from different studies.
Compare with care: the assays were run in different laboratories. pIC50, pKd, pKi: −log10 of the molar value.
Penicillin-binding protein 2X: Penicillin-binding protein 2X (Streptococcus pneumoniae R6, UniProt P59676)
PTGS2: Prostaglandin G/H synthase 2 (PTGS2, Homo sapiens, UniProt P35354)

Fc1c(F)c(F)c(OCCn2c(CNCC34CC5CC(CC(C5)C3)C4)nc3ccccc32)c(F)c1F  pKd (Penicillin-binding protein 2X; binding, MST): 4.15
CN1CC[C@@]2(C)c3cc(OC(=O)Nc4ccccc4)ccc3N(C)[C@@H]12  pIC50 (Retinal dehydrogenase 2 (ALDH1A2, Homo sapiens, UniProt O94788); enzyme activity, inhibitor, fluorescence; 15 min, pH 7.5): > 5.00
CCCCC/C=C\C/C=C\C/C=C\C/C=C\CCCC(=O)OC(CO)CO  pKi (Fatty acid-binding protein 5-ANS (Mus musculus, UniProt Q05816); ligand displacement, fluorescence): 6.00
CC(C)(C)CNCc1nc2ccccc2n1CCOc1ccccc1  pKd (Penicillin-binding protein 2X; binding, MST): 3.94
C=CCOc1ccc(C(=O)/C=C/c2cccc(F)c2)c(OS(=O)(=O)c2ccc(F)cc2)c1I  pIC50 (PTGS2; enzyme activity, inhibitor): 4.73
COc1cc2c(cc1OC)CN(CCc1ccc(NC(=O)c3cccc4c(=O)c5cccc(OC)c5[nH]c34)cc1)CC2  pKi (Alpha-1D adrenergic receptor (ADRA1D, Homo sapiens, UniProt P25100); cell-free assay): 6.84
Cn1c(=O)n(CCCCN2CCC3(CC2)OCc2ccccc23)c2ccccc21  pKi (Sigma non-opioid intracellular receptor 1 (SIGMAR1, Cavia porcellus, UniProt Q60492); ligand displacement, radioligand; cell membranes): 7.85
COc1ccc2cc3[n+](cc2c1OC)CCc1cc2c(cc1-3)OCO2  pKd (Zinc finger protein GLI1 (GLI1, Homo sapiens, UniProt P08151); binding, SPR): ~6.19
C=CCOc1ccc(C(=O)/C=C/c2ccc(OC)cc2)c(OS(=O)(=O)c2ccc(F)cc2)c1I  pIC50 (PTGS2; enzyme activity, inhibitor): 4.54
